# Source: ChEMBL document CHEMBL1773035, “SHAFTS: a hybrid approach for 3D molecular similarity calculation. 2. Prospective case study in the discovery of diverse p90 ribosomal S6 protein kinase 2 inhibitors to suppress cell migration” (J Med Chem, 2011)
# Activity calls are given as the source filed them. The rule behind the calls is not given here.
# Tests used:
# MCF7 [1] = assay: Antiproliferative activity against human MCF7 cells over expressing RSK2 after 48 hrs by MTT assay; type: functional, cell-based; settings: MCF7, 48 h
# Summary of the method: (§1)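 Formazan dissolved in DMSO, absorbance read at 570 nm. Inhibition = (1 − A570 compound/A570 control)×100. Screening concentration 100 μM (control 10 μM). IC50 from curves, ≥3 independent tests, attempted when inhibition at 100 μM exceeded 40%.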
# HCT-116 [2] = assay: Antiproliferative activity against human HCT116 cells over expressing RSK2 after 48 hrs by MTT assay; type: functional, cell-based; settings: HCT-116, 48 h; summary of the method: as §1
# MDA-MB-231 [3] = assay: Antiproliferative activity against human MDA-MB-231 cells over expressing RSK2 at 100 uM after 48 hrs by MTT assay; type: functional; settings: MDA-MB-231, 48 h; summary of the method: as §1
# MDA-MB-231 [4] = assay: Antiproliferative activity against human MDA-MB-231 cells over expressing RSK2 after 48 hrs by MTT assay; type: functional, cell-based; settings: MDA-MB-231, 48 h; summary of the method: as §1
# MCF7 [5] = assay: Antiproliferative activity against human MCF7 cells over expressing RSK2 at 100 uM after 48 hrs by MTT assay; type: functional; settings: MCF7, 48 h; summary of the method: as §1
# [6] = biological target: T1, Ribosomal protein S6 kinase alpha-3 (Homo sapiens, UniProt P51812); assay: Inhibition of RSK2 after 60 mins
# T1 sequence (P51812 whole entry): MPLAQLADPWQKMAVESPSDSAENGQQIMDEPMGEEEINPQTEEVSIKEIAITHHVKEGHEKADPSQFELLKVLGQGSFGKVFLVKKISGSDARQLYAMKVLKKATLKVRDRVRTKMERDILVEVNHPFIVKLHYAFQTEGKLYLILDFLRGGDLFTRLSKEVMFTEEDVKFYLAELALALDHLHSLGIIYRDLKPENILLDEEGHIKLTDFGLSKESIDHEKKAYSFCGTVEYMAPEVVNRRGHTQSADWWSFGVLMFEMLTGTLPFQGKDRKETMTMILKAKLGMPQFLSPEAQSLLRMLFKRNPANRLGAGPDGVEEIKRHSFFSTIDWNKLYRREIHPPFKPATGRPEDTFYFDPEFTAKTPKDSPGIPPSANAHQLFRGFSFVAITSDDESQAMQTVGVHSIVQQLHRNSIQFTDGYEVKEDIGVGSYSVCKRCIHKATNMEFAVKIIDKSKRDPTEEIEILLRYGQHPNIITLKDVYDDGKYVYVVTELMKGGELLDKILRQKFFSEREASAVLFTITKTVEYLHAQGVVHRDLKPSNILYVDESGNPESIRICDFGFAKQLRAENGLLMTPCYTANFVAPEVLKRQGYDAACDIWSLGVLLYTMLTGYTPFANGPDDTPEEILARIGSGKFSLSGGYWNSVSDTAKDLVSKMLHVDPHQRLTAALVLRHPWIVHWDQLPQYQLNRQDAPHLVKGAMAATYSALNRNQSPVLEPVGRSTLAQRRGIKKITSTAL
# Summary of the method: (§2)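 Recombinant RSK2 (20 ng) preincubated 20 min at room temperature with compound in HEPES pH 7.4 buffer (MgCl2, EGTA, Tween 20, BGG) with 25 μM S6 peptide; started with ATP (10 μM final), 60 min at room temperature. ADP Quest fluorescence read at ex 530/em 590 nm. IC50 from curves of ≥3 independent tests, measured when inhibition at 10 μM exceeded 30%.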
# HCT-116 [7] = assay: Antiproliferative activity against human HCT116 cells over expressing RSK2 at 100 uM after 48 hrs by MTT assay; type: functional; settings: HCT-116, 48 h; summary of the method: as §1
# [8] = biological target: Ribosomal protein S6 kinase alpha-5 (Homo sapiens) (UniProt O75582); assay: Inhibition of MSK1 at 10 uM
# Ribosomal protein S6 kinase alpha-5 (Homo sapiens), sequence (O75582 whole entry, looked up): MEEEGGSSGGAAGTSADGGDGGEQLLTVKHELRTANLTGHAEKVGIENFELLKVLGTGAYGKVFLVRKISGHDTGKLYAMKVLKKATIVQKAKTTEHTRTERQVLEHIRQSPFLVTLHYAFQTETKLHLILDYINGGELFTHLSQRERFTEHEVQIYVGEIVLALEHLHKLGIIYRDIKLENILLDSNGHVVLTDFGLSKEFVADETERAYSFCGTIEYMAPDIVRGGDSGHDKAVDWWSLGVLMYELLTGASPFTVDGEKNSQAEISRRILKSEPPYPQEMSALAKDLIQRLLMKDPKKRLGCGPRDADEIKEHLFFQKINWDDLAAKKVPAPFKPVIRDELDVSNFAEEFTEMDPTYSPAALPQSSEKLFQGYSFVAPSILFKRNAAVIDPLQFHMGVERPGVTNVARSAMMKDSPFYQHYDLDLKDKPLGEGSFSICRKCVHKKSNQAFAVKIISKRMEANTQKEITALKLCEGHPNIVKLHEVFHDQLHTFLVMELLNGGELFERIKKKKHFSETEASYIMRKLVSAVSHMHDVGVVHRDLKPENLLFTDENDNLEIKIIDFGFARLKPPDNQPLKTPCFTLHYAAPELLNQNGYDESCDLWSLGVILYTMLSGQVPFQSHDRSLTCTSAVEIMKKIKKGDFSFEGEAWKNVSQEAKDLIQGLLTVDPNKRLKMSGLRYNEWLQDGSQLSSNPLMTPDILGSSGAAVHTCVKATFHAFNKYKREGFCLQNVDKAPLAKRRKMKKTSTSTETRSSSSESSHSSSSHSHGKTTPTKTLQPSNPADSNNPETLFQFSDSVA
# Summary of the method: (§3)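 Serine/threonine kinase profiling by an outside contract service following manufacturer protocols, ATP at Km for each enzyme; percent inhibition at 10 μM.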
# [9] = biological target: Ephrin type-A receptor 2 (Homo sapiens) (UniProt P29317); assay: Inhibition of EPHA2 at 10 uM by ELISA based method
# Summary of the method: (§4)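 Tyrosine kinase profiling by ELISA-based method, ATP at Km for each enzyme; percent inhibition at 10 μM, mean of at least two independent tests.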
# [10] = biological target: Ribosomal protein S6 kinase beta-1 (Homo sapiens) (UniProt P23443); assay: Inhibition of p70S6K at 10 uM; summary of the method: as §3
# Ribosomal protein S6 kinase beta-1 (Homo sapiens), sequence (P23443 whole entry, looked up): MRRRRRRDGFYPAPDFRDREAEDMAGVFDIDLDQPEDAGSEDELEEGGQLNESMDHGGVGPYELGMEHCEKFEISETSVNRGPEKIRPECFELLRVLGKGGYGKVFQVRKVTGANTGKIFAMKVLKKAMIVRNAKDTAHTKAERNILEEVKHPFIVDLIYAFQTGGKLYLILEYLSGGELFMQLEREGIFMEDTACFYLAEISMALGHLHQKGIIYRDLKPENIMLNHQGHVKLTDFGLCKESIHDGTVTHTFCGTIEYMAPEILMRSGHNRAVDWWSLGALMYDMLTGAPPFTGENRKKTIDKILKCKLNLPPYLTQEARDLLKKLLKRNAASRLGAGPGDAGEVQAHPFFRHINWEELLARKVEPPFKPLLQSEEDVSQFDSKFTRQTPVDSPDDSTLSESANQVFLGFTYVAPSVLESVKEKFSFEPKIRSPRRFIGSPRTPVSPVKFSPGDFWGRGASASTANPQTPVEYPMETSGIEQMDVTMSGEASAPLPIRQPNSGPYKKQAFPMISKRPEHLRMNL
# [11] = biological target: Mitogen-activated protein kinase 9 (Homo sapiens) (UniProt P45984); assay: Inhibition of JNK2 at 10 uM; summary of the method: as §3
# [12] = biological target: 3-phosphoinositide-dependent protein kinase 1 (Homo sapiens) (UniProt O15530); assay: Inhibition of PDK1 at 10 uM
# [13] = biological target: T1, Ribosomal protein S6 kinase alpha-3; assay: Inhibition of RSK2 at 10 uM; summary of the method: as §2
# [14] = biological target: Mast/stem cell growth factor receptor Kit (Homo sapiens) (UniProt P10721); assay: Inhibition of c-Kit at 10 uM by ELISA based method; summary of the method: as §4
# [15] = biological target: Mitogen-activated protein kinase 3 (Homo sapiens) (UniProt P27361); assay: Inhibition of ERK1 at 10 uM; summary of the method: as §3
# Mitogen-activated protein kinase 3 (Homo sapiens), sequence (P27361 whole entry): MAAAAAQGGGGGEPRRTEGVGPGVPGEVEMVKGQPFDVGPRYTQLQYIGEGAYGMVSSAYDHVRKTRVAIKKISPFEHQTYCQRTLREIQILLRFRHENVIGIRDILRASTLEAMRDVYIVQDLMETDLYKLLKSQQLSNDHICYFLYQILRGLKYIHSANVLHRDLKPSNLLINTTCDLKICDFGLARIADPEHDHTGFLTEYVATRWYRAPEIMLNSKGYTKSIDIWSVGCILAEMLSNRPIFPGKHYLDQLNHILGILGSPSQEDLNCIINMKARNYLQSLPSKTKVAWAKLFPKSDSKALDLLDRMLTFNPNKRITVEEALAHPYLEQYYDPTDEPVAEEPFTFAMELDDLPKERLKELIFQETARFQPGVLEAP
# [16] = biological target: Vascular endothelial growth factor receptor 2 (Homo sapiens) (UniProt P35968); assay: Inhibition of KDR at 10 uM by ELISA based method; summary of the method: as §4
# [17] = biological target: Proto-oncogene tyrosine-protein kinase receptor Ret (Homo sapiens) (UniProt P07949); assay: Inhibition of RET at 10 uM by ELISA based method; summary of the method: as §4
# Proto-oncogene tyrosine-protein kinase receptor Ret (Homo sapiens), sequence (P07949 whole entry): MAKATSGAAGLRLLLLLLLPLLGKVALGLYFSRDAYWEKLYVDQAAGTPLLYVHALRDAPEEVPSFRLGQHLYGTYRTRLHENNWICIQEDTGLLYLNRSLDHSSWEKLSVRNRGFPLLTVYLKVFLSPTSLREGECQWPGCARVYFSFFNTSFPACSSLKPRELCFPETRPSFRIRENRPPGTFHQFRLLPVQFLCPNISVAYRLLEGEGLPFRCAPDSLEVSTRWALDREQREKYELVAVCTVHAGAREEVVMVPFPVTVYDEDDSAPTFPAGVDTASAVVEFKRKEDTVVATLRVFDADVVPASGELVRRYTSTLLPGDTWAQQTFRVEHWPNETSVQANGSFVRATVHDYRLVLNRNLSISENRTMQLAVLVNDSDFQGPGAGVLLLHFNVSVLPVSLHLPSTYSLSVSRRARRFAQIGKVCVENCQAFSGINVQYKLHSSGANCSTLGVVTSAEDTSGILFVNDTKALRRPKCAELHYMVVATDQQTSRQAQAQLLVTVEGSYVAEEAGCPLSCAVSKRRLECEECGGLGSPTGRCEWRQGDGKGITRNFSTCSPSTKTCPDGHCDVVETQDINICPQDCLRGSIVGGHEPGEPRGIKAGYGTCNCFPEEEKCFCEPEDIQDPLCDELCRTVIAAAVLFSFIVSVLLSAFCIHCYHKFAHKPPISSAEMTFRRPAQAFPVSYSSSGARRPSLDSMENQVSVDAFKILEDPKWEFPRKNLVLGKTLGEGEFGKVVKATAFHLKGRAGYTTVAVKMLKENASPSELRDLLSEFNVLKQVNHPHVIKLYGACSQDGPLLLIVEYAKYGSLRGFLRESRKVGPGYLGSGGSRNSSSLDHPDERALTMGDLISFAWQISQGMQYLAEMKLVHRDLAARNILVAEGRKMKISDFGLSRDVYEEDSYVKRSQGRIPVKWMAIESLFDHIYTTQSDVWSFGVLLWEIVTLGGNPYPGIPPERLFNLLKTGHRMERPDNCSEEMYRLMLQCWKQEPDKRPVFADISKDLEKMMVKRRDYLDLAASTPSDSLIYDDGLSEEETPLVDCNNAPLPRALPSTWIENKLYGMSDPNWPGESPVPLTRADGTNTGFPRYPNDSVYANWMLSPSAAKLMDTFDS
# [18] = biological target: Glycogen synthase kinase-3 alpha (Homo sapiens) (UniProt P49840); assay: Inhibition of GSK3alpha at 10 uM; summary of the method: as §3
# [19] = biological target: Tyrosine-protein kinase ABL1 (Homo sapiens) (UniProt P00519); assay: Inhibition of ABL at 10 uM by ELISA based method; summary of the method: as §4
# [20] = biological target: Mitogen-activated protein kinase 14 (Homo sapiens) (UniProt Q16539); assay: Inhibition of p38alpha at 10 uM; summary of the method: as §3
# Mitogen-activated protein kinase 14 (Homo sapiens), sequence (Q16539 whole entry): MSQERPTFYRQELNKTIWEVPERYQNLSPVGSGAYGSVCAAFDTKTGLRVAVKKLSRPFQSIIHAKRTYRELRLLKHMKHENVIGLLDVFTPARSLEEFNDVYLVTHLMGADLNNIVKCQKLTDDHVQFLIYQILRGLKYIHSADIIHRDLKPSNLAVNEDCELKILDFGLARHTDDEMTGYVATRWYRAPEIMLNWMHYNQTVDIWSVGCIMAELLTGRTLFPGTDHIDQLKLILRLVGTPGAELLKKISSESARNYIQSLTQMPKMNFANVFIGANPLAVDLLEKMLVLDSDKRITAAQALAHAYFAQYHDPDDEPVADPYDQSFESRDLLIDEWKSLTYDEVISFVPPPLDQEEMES
# [21] = biological target: Proto-oncogene tyrosine-protein kinase Src (Homo sapiens) (UniProt P12931); assay: Inhibition of c-Src at 10 uM by ELISA based method; summary of the method: as §4
# Proto-oncogene tyrosine-protein kinase Src (Homo sapiens), sequence (P12931 2-536 limits assumed): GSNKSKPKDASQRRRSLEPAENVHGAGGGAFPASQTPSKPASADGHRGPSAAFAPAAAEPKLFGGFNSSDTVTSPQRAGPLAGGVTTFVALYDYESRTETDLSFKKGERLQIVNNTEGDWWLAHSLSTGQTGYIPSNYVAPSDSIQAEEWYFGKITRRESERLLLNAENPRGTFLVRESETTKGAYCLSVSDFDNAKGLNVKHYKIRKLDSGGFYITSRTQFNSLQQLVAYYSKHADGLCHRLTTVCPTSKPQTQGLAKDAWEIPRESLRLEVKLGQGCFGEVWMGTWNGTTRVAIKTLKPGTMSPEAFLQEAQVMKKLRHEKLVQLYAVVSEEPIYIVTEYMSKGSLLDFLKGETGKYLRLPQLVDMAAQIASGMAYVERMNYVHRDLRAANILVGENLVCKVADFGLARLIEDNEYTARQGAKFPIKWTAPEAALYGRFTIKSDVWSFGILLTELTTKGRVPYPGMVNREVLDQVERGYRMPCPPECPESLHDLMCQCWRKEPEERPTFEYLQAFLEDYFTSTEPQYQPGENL
# [22] = biological target: Fibroblast growth factor receptor 1 (Homo sapiens) (UniProt P11362); assay: Inhibition of FGFR1 at 10 uM by ELISA based method; summary of the method: as §4
# [23] = biological target: Serine/threonine-protein kinase pim-1 (Homo sapiens) (UniProt P11309); assay: Inhibition of PIM1 at 10 uM; summary of the method: as §3
# Serine/threonine-protein kinase pim-1 (Homo sapiens), sequence (P11309 whole entry, looked up): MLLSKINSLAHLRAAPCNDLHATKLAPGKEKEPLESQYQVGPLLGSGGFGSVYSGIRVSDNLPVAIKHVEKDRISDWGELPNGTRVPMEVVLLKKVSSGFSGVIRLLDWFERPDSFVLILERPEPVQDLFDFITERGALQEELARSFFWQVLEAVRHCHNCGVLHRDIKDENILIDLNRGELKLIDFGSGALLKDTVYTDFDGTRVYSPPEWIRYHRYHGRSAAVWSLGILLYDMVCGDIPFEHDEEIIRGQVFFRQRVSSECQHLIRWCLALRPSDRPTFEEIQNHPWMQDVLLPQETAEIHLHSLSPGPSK
# [24] = biological target: RAC-alpha serine/threonine-protein kinase (Homo sapiens) (UniProt P31749); assay: Inhibition of AKT1 at 10 uM; summary of the method: as §3
# [25] = biological target: Epidermal growth factor receptor (Homo sapiens) (UniProt P00533); assay: Inhibition of EGFR at 10 uM by ELISA based method; summary of the method: as §4
# [26] = biological target: Vascular endothelial growth factor receptor 1 (Homo sapiens) (UniProt P17948); assay: Inhibition of Flt1 at 10 uM by ELISA based method; summary of the method: as §4
# [27] = biological target: Platelet-derived growth factor receptor alpha (Homo sapiens) (UniProt P16234); assay: Inhibition of PDGFRalpha at 10 uM by ELISA based method; summary of the method: as §4
# [28] = biological target: Platelet-derived growth factor receptor beta (Homo sapiens) (UniProt P09619); assay: Inhibition of PDGFRbeta at 10 uM by ELISA based method; summary of the method: as §4
# [29] = biological target: Protein kinase C alpha type (Homo sapiens) (UniProt P17252); assay: Inhibition of PKCalpha at 10 uM; summary of the method: as §3
# MDA-MB-231 [30] = assay: Antimigratory activity against human MDA-MB-231 cells at 5 uM after 48 hrs by wound-healing assay; type: functional, cell-based
# Summary of the method: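 MDA-MB-231 grown 24 h to confluence in six-well plates, monolayer scratched with a pipet tip, washed, then kept in serum-free DMEM with compound (0.5 and 5 μM) for 48 h; migration photographed by phase-contrast microscopy at 0 and 48 h.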
smiles,measurement,setting,value
Cc1ccc2nc(-c3cc(N)cc(C)c3O)oc2c1,IC50,MCF7 [1],> 100 µM
same,IC50,HCT-116 [2],> 100 µM
same,inhibition at 100 µM,MDA-MB-231 [3],54.7%
same,IC50,MDA-MB-231 [4],> 100 µM
same,inhibition at 100 µM,MCF7 [5],45.1%
same,IC50,[6],1.38 µM
same,inhibition at 100 µM,HCT-116 [7],44.2%
N#Cc1nc(/N=N/c2ccccc2)[nH]c1O,inhibition at 100 µM,MDA-MB-231 [3],12.1%
same,inhibition at 100 µM,MCF7 [5],0%
same,IC50,[6],7.04 µM
same,inhibition at 100 µM,HCT-116 [7],4.8%
O=C1NC(=O)C(=NNc2ccc(O)cc2)C(=O)N1,IC50,MCF7 [1],15.6 µM
same,IC50,HCT-116 [2],> 100 µM
same,inhibition at 100 µM,MDA-MB-231 [3],97.9%
same,IC50,MDA-MB-231 [4],9.69 µM
same,inhibition at 100 µM,MCF7 [5],85.8%
same,IC50,[6],1.58 µM
same,inhibition at 100 µM,HCT-116 [7],49.1%
Nc1n[nH]c(N)c1/N=N/c1ccc(S(N)(=O)=O)cc1,inhibition at 100 µM,MDA-MB-231 [3],18.5%
same,inhibition at 100 µM,MCF7 [5],32.9%
same,IC50,[6],5.5 µM
same,inhibition at 100 µM,HCT-116 [7],6.98%
Oc1ccc(NCn2nnc3ccccc32)cc1,IC50,MCF7 [1],18 µM
same,IC50,HCT-116 [2],56.2 µM
same,inhibition,[8],10.1%
same,inhibition,[9],38.2%
same,inhibition,[10],6.9%
same,inhibition,[11],11%
same,inhibition,[12],-5.8%
same,inhibition,[13],89.2%
same,inhibition,[14],15.6%
same,inhibition,[15],2.8%
same,inhibition,[16],16.9%
same,inhibition,[17],10%
same,inhibition,[18],29.3%
same,inhibition,[19],8.6%
same,inhibition,[20],13%
same,inhibition at 100 µM,MDA-MB-231 [3],98.8%
same,inhibition,[21],14.2%
same,inhibition,[22],31.3%
same,IC50,MDA-MB-231 [4],14.9 µM
same,inhibition at 100 µM,MCF7 [5],97%
same,inhibition,[23],0.7%
same,inhibition,[24],8.6%
same,inhibition,[25],32.4%
same,IC50,[6],0.48 µM
same,inhibition,[26],2.4%
same,inhibition at 100 µM,HCT-116 [7],91.6%
same,inhibition,[27],-6.9%
same,inhibition,[28],55.2%
Nc1nc2nc(O)nc(O)c2s1,IC50,[6],9.99 µM
Cc1c(O)ccc(/N=N/c2ccc(S(=O)(=O)O)cc2)c1C,IC50,[6],15.1 µM
O=c1[nH]c(=O)c2ncc(-c3ccc(O)cc3)nc2[nH]1,IC50,[6],14.5 µM
Cc1c(N)ccc2[nH]c(-c3ccc(N)cc3)nc12,IC50,MCF7 [1],25.5 µM
same,IC50,HCT-116 [2],30.2 µM
same,inhibition,[8],3.1%
same,inhibition,[9],24%
same,inhibition,[10],6.2%
same,inhibition,[11],-1.4%
same,inhibition,[29],-0.4%
same,inhibition,[13],95.5%
same,inhibition,[14],11.5%
same,inhibition,[15],-4.4%
same,inhibition,[16],21.9%
same,inhibition,[17],0.6%
same,inhibition,[18],3.5%
same,inhibition,[19],7.4%
same,inhibition,[20],2.7%
same,inhibition at 100 µM,MDA-MB-231 [3],89.2%
same,inhibition,[21],8.2%
same,inhibition,[22],15.5%
same,IC50,MDA-MB-231 [4],16.1 µM
same,inhibition at 100 µM,MCF7 [5],98.3%
same,inhibition,[23],86.8%
same,inhibition,[24],-2.5%
same,inhibition,[25],44.9%
same,Activity,MDA-MB-231 [30],Active
same,inhibition,[26],12.5%
same,inhibition at 100 µM,HCT-116 [7],89.6%
same,inhibition,[27],1.4%
same,inhibition,[28],62.8%
